From PubChem BioAssay
GASC1 inh = KDM4C (human) demethylase inhibition. hit rate 0.15% among 96,000. GST-KDM4C 2-372, H3K9me3 peptide, LANCE TR-FRET. AID 720574. inhibition, % at 12.5 µM. Q9H3R0;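 active = mean replicate inhibition above about 25%, with at least 55% of replicates also reaching it, limit read from the data, passing the limit was not always enough; inconclusive = only one of those two conditions met; inactive = neither condition met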
Target sequence (Q9H3R0 2-372 limits assumed): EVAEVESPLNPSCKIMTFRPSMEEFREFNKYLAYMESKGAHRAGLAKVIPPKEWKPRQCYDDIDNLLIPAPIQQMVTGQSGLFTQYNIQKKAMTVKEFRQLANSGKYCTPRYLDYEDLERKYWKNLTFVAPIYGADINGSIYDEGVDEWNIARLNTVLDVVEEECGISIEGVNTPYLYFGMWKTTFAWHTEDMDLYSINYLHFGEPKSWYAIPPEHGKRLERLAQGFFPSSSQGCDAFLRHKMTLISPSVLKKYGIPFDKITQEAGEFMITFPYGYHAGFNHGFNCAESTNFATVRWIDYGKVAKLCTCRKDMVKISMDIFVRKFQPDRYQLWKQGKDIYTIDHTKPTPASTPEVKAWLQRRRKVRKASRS
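Material: N-terminal GST-fused human GASC-1 (KDM4C) fragment, residues 2-372. Input: 10 nM enzyme. Incubation: enzyme reaction 30 min, then detection 60 min, both room temperature. Doses: one test concentration per compound. Read-out basis: inhibition from TR-FRET ratio decrease. Detection: LANCE TR-FRET, excitation 340 nm, emissions 618 and 671 nm.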
IDH1 R132H inh = IDH1 R132H (human) inhibition; O75874; IDH1 R132H reductase, diaphorase/resazurin fluorescence, 60 min; inhibition, % at 10 µM; hit rate 0.18% among 70,000; AID 624101; in the data active = inhibition above about 34%; inconclusive = no clear call, values can overlap the other calls; inactive = below about 11%;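 note: 0% = DMSO and 100% = no enzyme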
T cruzi growth-1 = blocks T. cruzi growth in NIH3T3 culture; T. cruzi beta-gal in NIH3T3, GalScreen luminescence, 90 h; inhibition, % at 8.34 µM; hit rate 5.9% among 77,000; AID 624255;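 active = mean inhibition above about 93%, with at least 55% of replicates each passing it, limit read from the data, passing the limit was not always enough; inconclusive = only one of those two conditions holds; inactive = neither condition holds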
T cruzi growth-2 = blocks T. cruzi growth in NIH3T3 host cells; shares compounds with T cruzi growth-1; T. cruzi beta-gal in NIH3T3, GalScreen luminescence, 90 h; inhibition, % at 8.35 µM; hit rate 72% among 5,600;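 active = mean replicate inhibition above about 95% and at least 55% of replicates individually reaching it, limit read from the data; inconclusive = only one of the two criteria is met; inactive = neither criterion is met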
T cruzi growth-3 = inhibitors of T. cruzi proliferation; hit rate 21% among 5,600; shares compounds with T cruzi growth-1; T. cruzi beta-gal in NIH3T3, GalScreen luminescence, 90 h; AID 651740; inhibition, % at 2.09 µM;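 active = mean inhibition above about 95%, with at least 55% of replicates also reaching it, limit read from the data; inconclusive = meets just one of the two conditions; inactive = meets neither condition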;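 note: plate controls were neutral control median for no effect and positive control median for full effect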
3T3 cytotox = cytotoxicity in mouse NIH/3T3 fibroblasts | shares compounds with T cruzi growth-1 | NIH/3T3 viability, CellTiter-Glo ATP luminescence, 90 h | cytotoxicity (signal decrease), % at 8.35 µM | hit rate 14% among 5,600 | AID 651742;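 active = mean signal decrease across replicates above about 35% based on untreated-well scatter, with enough replicates individually passing, limit read from the data; inconclusive = no rule stated though some were filed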;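 note: 0% = median of neutral control wells and 100% = median of positive control wells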
NIH3T3 tox 2 = kills mouse NIH/3T3 fibroblasts | shares compounds with T cruzi growth-1 | NIH/3T3 viability, CellTiter-Glo ATP luminescence, 90 h | inhibition, % at 24.9 µM | hit rate 56% among 5,600 | AID 651744;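 active = mean loss of cell viability signal at or above a set limit, and enough replicates individually reaching it; inconclusive = meets only the mean limit or only the replicate share; inactive = meets neither condition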;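 note: 0% = median of neutral control wells and 100% = median of positive control wells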
* = called active by the depositor; u = inconclusive; x = no result shown. Shown is part of a subset that was picked to be rich in hits.

SMILES	GASC1 inh	IDH1 R132H inh	T cruzi growth-1	T cruzi growth-2	T cruzi growth-3	3T3 cytotox	NIH3T3 tox 2
O=C(NC(=S)NCc1cccnc1)c1ccc(-c2cccc(Cl)c2Cl)o1	x	0	x	x	x	x	x
Cc1c(C(=O)Nc2ccccc2C(=O)NCc2ccco2)cccc1[N+](=O)[O-]	x	0	x	x	x	x	x
C[C@H]1CN([C@@H](C)CO)S(=O)(=O)c2ccc(Br)cc2O[C@@H]1CN(C)Cc1cccc(F)c1	3	x	u	99*	65	32	103*
CC=Cc1ccc2n(c1=O)C[C@H]1[C@H](CO)[C@@H](C(=O)NCC)[C@@H]2N1C(=O)C1CC1 (mixture of isomers)	2	x	-22	x	x	x	x
O=S(=O)(Cc1ccccc1)N1CCCCN2[C@H](CO)[C@H](c3ccc(-c4ccncc4)cc3)[C@@H]2C1	-1	x	-70	x	x	x	x
O=C(C1=C[C@@H](c2csc3ccccc23)C[C@@H](OCc2ccc(CO)cc2)O1)N1CCCCC1	x	0	x	x	x	x	x
O=C(CSc1nnc(-c2ccc(Cl)cc2Cl)o1)Nc1ccc([N+](=O)[O-])cc1	x	0	x	x	x	x	x
C[C@H](CO)N1C[C@H](C)[C@@H](CN(C)C(=O)C2CCCCC2)OCCCC[C@H](C)Oc2ccc(NC(=O)Nc3ccc(C(F)(F)F)cc3)cc2C1=O	0	2	120*	97*	110*	4	19
Cc1ccc(OCC(=O)Oc2cccc(NC3=NS(=O)(=O)c4ccccc43)c2)cc1	x	4	x	x	x	x	x
O=C(c1cccnc1)N1CCCCN2[C@H](CO)[C@@H](c3ccc(C#Cc4ccccn4)cc3)[C@H]2C1	0	x	38	x	x	x	x
C[C@H]1CN([C@@H](C)CO)C(=O)c2cc(/C=C/c3ccccc3)cnc2O[C@@H]1CN(C)Cc1ccc2c(c1)OCO2	0	0	118*	108*	73	14	102*
COC(=O)c1ccccc1NC(=O)CN(C)S(=O)(=O)c1ccccc1	x	0	x	x	x	x	x
O=C(c1cccc(F)c1)N1CCCCN2[C@H](CO)[C@H](c3ccc(-c4ccc(F)cc4)cc3)[C@H]2C1	x	x	111*	102*	85	16	104*
OC[C@@H]1[C@@H](c2ccc(-c3ccccc3)cc2)[C@@H]2CN(CCC(F)(F)F)CCCCN12	0	x	91	x	x	x	x
COCC#Cc1ccc([C@@H]2[C@H](CO)N3CCCCN(Cc4cncnc4)C[C@@H]23)cc1	1	x	u	u	34	-3	-10
C[C@H](CO)N1C[C@H](C)[C@H](CN(C)Cc2ccc3c(c2)OCO3)OCCCC[C@H](C)Oc2ccc(NC(=O)Nc3ccccc3)cc2C1=O	-1	1	103*	106*	82	26	104*
O=C(CN1CCOCC1)N1CCCCN2[C@H](CO)[C@H](c3ccc(C#Cc4ccccc4F)cc3)[C@@H]2C1	1	x	106*	101*	58	45*	76*
COc1cccc(C(=O)Nc2ccc3c(c2)OC[C@H](C)N(CCc2ccccc2)C[C@@H](C)[C@@H](OC)CN(C)C3=O)c1	-1	0	119*	109*	62	13	-1
COc1ccc(S(=O)(=O)N(C)C[C@@H]2Oc3cc(C#CC4CCCCC4)ccc3S(=O)(=O)N([C@H](C)CO)C[C@@H]2C)cc1	0	x	79	x	x	x	x
CCCC#Cc1ccc2c(c1)O[C@H](CN(C)C(=O)C1CCC1)[C@H](C)CN([C@H](C)CO)S2(=O)=O	0	x	u	u	62	29	57*
Cc1c(NC(=O)CN(c2ccc(F)c(Cl)c2)S(C)(=O)=O)cccc1[N+](=O)[O-]	x	0	x	x	x	x	x
C[C@H]1CN([C@@H](C)CO)S(=O)(=O)c2ccc(C#CC3CCCC3)cc2O[C@H]1CN(C)C	1	0	-62	x	x	x	x
